Compound activity: PubChem, The Scripps Research Institute Molecular Screening Center
LYPLA1 inh: LYPLA1 (human) inhibition in PME1 counter-screen | 320,000 compounds, 0.16% hits | recombinant LYPLA1, FP-Rh probe fluorescence polarization | O75608 | inhibition, % at 5.9 µM;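 active = inhibition above the mean of all tested compounds plus 3 SD, set per campaign, cut at about 14% in these data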;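 also: inhibitors block serine hydrolase probe labeling of LYPLA1 so polarization falls; 0% = enzyme with DMSO and 100% = wells lacking LYPLA1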
RBBP9 inh: inhibitors of human serine hydrolase RBBP9; inhibition, % at 7.94 µM; 220,000 compounds, 0.2% hits; recombinant RBBP9, FP-Rh probe fluorescence polarization;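 active = inhibition above the campaign mean of all tested compounds plus 3 SD, cut at about 14% in these data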;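 also: plate controls were DMSO wells with RBBP9 for no effect and wells lacking RBBP9 protein for full effect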
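Measured by – fluorescence polarization · Test system – RBBP9 protein · Input – 2.5 µM RBBP9 dispensing solution, before mixing · Measure – percent inhibition from mP, scaled between DMSO and no-protein wells · Benchmarks – DMSO-treated enzyme wells and wells lacking RBBP9 · Times – preincubation 30 min plus labeling 45 min at 25 °C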
Fam108B inh: counter-screen for RBBP9 inhibitors: inhibitors of mouse Fam108B; recombinant Fam108B, FP-Rh probe fluorescence polarization; AID 1947; inhibition, % at 9.51 µM; 300,000 compounds, 0.33% hits;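 active = inhibition above the screen mean inhibition plus 3 SD, computed separately per campaign, cut at about 18% in these data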;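 also: inhibitors lower polarization as less probe binds the enzyme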
PME-1 inh: PME-1 (human) inhibition. Q9Y570. recombinant PME-1, FP-Rh probe fluorescence polarization. inhibition, % at 5.9 µM. 320,000 compounds, 0.53% hits;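 active = inhibition above the campaign mean of all compounds plus 3 SD, cut at about 26% in these data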;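 also: competitive labeling of PME-1 active site by serine hydrolase directed probe; 0% = PME-1 with DMSO and 100% = wells lacking PME-1 enzyme; inhibitors block probe labeling so polarization falls and inhibition rises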
LYPLA2 counter: blocks human lysophospholipase 2, a PME1 counter-screen | O95372 | recombinant LYPLA2, FP-Rh probe fluorescence polarization | inhibition, % at 5.9 µM | 320,000 compounds, 0.38% hits | AID 2177;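 active = inhibition above the screen-wide mean plus 3 SD, limit set per campaign, cut at about 26% in these data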;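 also: 0% = LYPLA2 with DMSO and 100% = wells lacking LYPLA2 enzyme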
PAD4 inh: blocks human protein arginine deiminase 4; Q9UM07; recombinant PAD4, RCA probe fluorescence polarization; inhibition, % at 6.36 µM; 330,000 compounds, 0.41% hits; AID 485272;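 active = percent inhibition above a cutoff equal to the mean of all tested compounds plus 3 SD, cut at about 15% in these data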;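 also: 0% = PAD4 with RCA probe and DMSO and 100% = probe without PAD4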
Target sequence (Q9UM07 whole entry, looked up): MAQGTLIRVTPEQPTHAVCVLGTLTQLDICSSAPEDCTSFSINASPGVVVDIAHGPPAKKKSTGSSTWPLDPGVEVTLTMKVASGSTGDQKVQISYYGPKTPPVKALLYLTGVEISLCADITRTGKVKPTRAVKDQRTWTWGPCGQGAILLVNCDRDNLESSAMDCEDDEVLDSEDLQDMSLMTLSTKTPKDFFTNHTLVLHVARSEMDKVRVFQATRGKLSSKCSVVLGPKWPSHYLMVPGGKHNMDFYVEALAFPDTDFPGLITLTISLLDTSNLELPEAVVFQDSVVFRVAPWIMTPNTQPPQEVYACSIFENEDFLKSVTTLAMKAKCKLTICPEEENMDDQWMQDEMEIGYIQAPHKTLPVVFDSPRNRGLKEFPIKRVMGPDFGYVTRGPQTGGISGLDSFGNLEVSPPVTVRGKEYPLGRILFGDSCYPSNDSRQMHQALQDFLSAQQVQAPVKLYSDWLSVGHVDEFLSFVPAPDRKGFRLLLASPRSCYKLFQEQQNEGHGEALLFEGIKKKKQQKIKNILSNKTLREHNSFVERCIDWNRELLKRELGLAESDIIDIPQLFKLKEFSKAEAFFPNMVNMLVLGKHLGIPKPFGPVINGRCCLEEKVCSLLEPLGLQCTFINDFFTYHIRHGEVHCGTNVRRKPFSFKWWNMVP
LYPLA2 conf: LYPLA2 (human) inhibition, confirmation counter-screen; recombinant LYPLA2, FP-Rh probe fluorescence polarization; AID 2232; 1,100 compounds, 72% hits; shares compounds with LYPLA2 counter; inhibition, % at 5.9 µM;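 active = mean inhibition across replicates above the hit cutoff set in the primary screen, cut at about 26% in these data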;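 also: blocked labeling of the enzyme by serine hydrolase FP-Rh probe lowers polarization; 0% = enzyme with DMSO and 100% = wells lacking LYPLA2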
LYPLA2 gel ABPP: blocks human acyl-protein thioesterase 2 in gel ABPP; shares compounds with LYPLA2 counter; rhLYPLA2 in mouse brain proteome, gel ABPP FP-Rh; inhibition, % at 20 µM; 150 compounds, 30% hits; AID 652029;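 active = inhibition of LYPLA2 enzyme probe labeling above about 50%, limit read from the data; inactive = inhibition below that limit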;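 also: loss of FP-Rh probe labeling of the LYPLA2 gel band measured as band density; 0% = DMSO only control band and 100% = blank gel background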
The depositor's hits bear a star; . = no result shown. This is a sample that favours compounds with a hit; in the whole collection about 1.3% have one here.

SMILES	LYPLA1 inh	RBBP9 inh	Fam108B inh	PME-1 inh	LYPLA2 counter	PAD4 inh	LYPLA2 conf	others
NC(=O)CC(NC(=O)c1ccc(Br)cc1)c1ccc(N2CCN(c3ccccn3)CC2)c([N+](=O)[O-])c1 (configuration not stated)	2.6	.	-3.3	12.7	49.7*	4.2	56.9*	LYPLA2 gel ABPP=37.0
Cc1[nH]c2ccccc2c1/C=N/NC(N)=S	4.3	-3.5	-1.2	-2.6	5.9	1.8	.
CS(=O)(=O)c1ccc(S(=O)(=O)N2CCC(CO)(CCCc3ccccc3)CC2)cc1	7.6	.	1.4	6.2	7.6	-3.0	.
O=C(N/N=C/c1c[nH]c2ccccc12)c1ccccc1	3.1	.	-0.2	1.7	6.9	-5.5	.
O=C(NCCCN1CCN(c2cccc(Cl)c2)CC1)c1cccc(N2CCCC2=O)c1	6.0	-3.7	-3.3	3.3	27.4*	-5.4	32.6*
O=C(CCCN1C(=O)c2cccc3cccc(c23)C1=O)N1CCN(c2ccc(F)cc2)CC1	10.8	1.6	5.7	3.6	54.3*	-3.3	49.7*
CCO[C@@H]1OC(C(=O)N2CCOCC2)=C[C@H](c2cn(C(C)=O)c3ccccc23)[C@H]1CCCO	0.6	-4.8	2.3	0.8	2.2	-1.5	.
Cc1ccc(S(=O)(=O)N2CCCC2C(=O)NCc2ccc3c(c2)OCO3)cc1 (configuration not stated)	-3.3	-5.1	9.5	-2.7	6.5	6.6	.
CC/C(=N\NC(=O)c1nnn(-c2nonc2N)c1-c1cccc(OC)c1)c1ccc(C)cc1	-1.9	.	-5.0	-3.4	-7.3	-6.1	.
CCCOc1ccc(C(=O)CCNC(Cc2c[nH]c3ccccc23)C(=O)O)cc1 (configuration not stated)	-8.7	.	-1.1	1.5	-8.8	-2.5	.
CC(=O)c1ccc(N2CCN(c3ccc(C(F)(F)F)cn3)CC2)cc1	0.8	8.8	0.1	7.2	45.5*	-0.7	41.5*
O=C(NCCO)C(=O)NCC1CCCN1S(=O)(=O)c1cccs1 (configuration not stated)	-0.6	.	-1.9	-1.2	5.7	0.7	.
O=C(NC(=S)N(CCO)Cc1ccccc1)c1ccc(S(=O)(=O)N2CCCC2)cc1	1.1	-2.5	-3.8	0.2	-3.9	2.5	.
O=C(NCCS(=O)(=O)N1CCN(c2cccc(Cl)c2)CC1)c1ccc2c(c1)OCO2	-1.2	.	2.1	-2.1	47.5*	1.7	56.1*	LYPLA2 gel ABPP=20.0
CCc1ccc(C(=O)Cn2ncc(Cl)c(Cl)c2=O)cc1	-4.0	-1.5	-5.9	-9.8	31.4*	6.0	35.0*
NC(=O)CC(NC(=O)c1ccccc1)c1ccc(N2CCN(c3ccc(F)cc3)CC2)c([N+](=O)[O-])c1 (configuration not stated)	-3.7	.	-7.5	-1.3	27.1*	-3.8	33.1*
CCCCOC(=O)c1ccc(NC(=O)C(=O)NCc2ccncc2)cc1	3.4	-3.6	-0.1	0.5	34.9*	1.0	31.3*
O=C1CN(C(=O)c2cccc(F)c2)C(c2ccc(F)cc2)c2cc(F)ccc2N1 (configuration not stated)	0.8	.	-2.0	17.3	-2.0	2.7	.
CC(C)(C)OC(=O)NC(CCCCNC=O)C(=O)O (configuration not stated)	9.2	-7.0	3.2	2.7	80.7*	-1.5	3.3
COc1ccc(C(=O)ON=C2CCN(c3ccc([N+](=O)[O-])cc3)CC2)cc1	7.8	-10.6	-0.9	6.4	35.1*	-2.8	38.7*
CCCCCCCOc1ccc(OC(=O)c2cccnc2)cc1	1.1	4.9	-4.5	3.4	40.9*	-0.1	47.9*
COc1ccc(-c2csc(NC(=O)c3ccccc3F)n2)cc1	-0.9	.	-5.5	-3.1	2.1	0.0	.
O=C(O)c1cccc(N2C(=O)CCC2=O)c1	.	-4.4	.	.	.	.	.
Cc1cccc(Nc2c([N+](=O)[O-])cc(C(=O)N3CC(=O)Nc4ccccc43)cc2[N+](=O)[O-])c1	-3.5	0.9	4.9	6.0	32.1*	7.1	38.1*
CCOc1cccc(N(C(=O)CNC(=O)c2ccco2)C(C(=O)NCC2CCCO2)c2ccccc2)c1 (configuration not stated)	0.2	.	-0.3	3.7	-2.4	1.4	.
SMILES	LYPLA1 inh	RBBP9 inh	Fam108B inh	PME-1 inh	LYPLA2 counter	PAD4 inh	LYPLA2 conf	others
COC(=O)/C(=C/Nc1ccccc1)[N+](=O)[O-]	2.3	-2.9	-1.9	-8.1	2.5	3.5	.
CCOc1ccc(NC(=O)CN(C)C(=O)c2c(-c3ccccc3Cl)noc2C)cc1OCC	-2.4	.	0.0	-3.1	-4.6	-2.5	.
COc1ccc(CNc2ccc(N3CCOCC3)cc2)cc1	-0.8	.	-4.1	0.8	5.8	-4.8	.
C[C@H]1CN([C@@H](C)CO)C(=O)c2cccc(NC(=O)c3ccc(-c4nccs4)cc3)c2O[C@@H]1CN(C)C(=O)NC1CCCCC1	.	.	.	.	.	-0.2	.
COc1ccc(OC)c(-c2cc(C(=O)Nc3c(C)nn(Cc4ccc(Cl)cc4)c3C)no2)c1	11.8	-10.6	-13.7	-10.8	44.4*	0.3	86.9*	LYPLA2 gel ABPP=45.0
CSCCC(=O)N1CCCC(N2CCN(c3cccc(C(F)(F)F)c3)CC2)C1 (configuration not stated)	2.3	.	1.7	1.7	53.3*	2.8	58.8*	LYPLA2 gel ABPP=49.0
CC(C)CC(=O)NC(=S)Nc1ccc(S(=O)(=O)Nc2nccs2)cc1	-2.6	-0.4	7.0	-1.1	-2.4	2.5	.
O=C(OCc1nnc(-c2ccccc2)o1)c1cc([N+](=O)[O-])ccc1Cl	-1.7	3.4	-0.9	1.4	8.4	1.9	.
Cc1ccc(C(=O)N2CC(=O)Nc3ccc(F)cc3C2c2ccc(F)cc2)cc1[N+](=O)[O-] (configuration not stated)	-1.7	-12.6	-0.2	-0.4	33.8*	-3.2	29.8*
CCN(CC)S(=O)(=O)c1ccc(N2CCN(c3cccc(OC)c3)CC2)c([N+](=O)[O-])c1	-1.9	-1.8	3.4	7.4	2.8	-4.3	.
Oc1ccc(Cl)cc1C1=Nc2ccccc2N=C(c2ccco2)C1	0.1	-0.7	3.7	-3.9	3.7	-0.6	.
COc1ccc(OC)c(-c2cc(C(=O)Nc3c(C)nn(Cc4ccccc4)c3C)no2)c1	12.3	-1.1	-0.2	-4.6	60.7*	-0.1	66.1*	LYPLA2 gel ABPP=64.0*
O=C(OCCOc1cccc(Cl)c1)c1cc(S(=O)(=O)N2CCCCC2)ccc1N1CCOCC1	12.5	.	-1.2	1.4	52.8*	4.4	58.2*
O=C1CCc2cc(S(=O)(=O)Nc3ccc(F)cc3)ccc2N1	4.2	.	.	-1.8	4.1	-2.9	.
CCCN(CCC)CCCNC(=O)c1nn(-c2cccc(OC)c2)c(=O)c2ccccc12	3.4	-1.6	1.1	0.6	0.7	-4.4	.
O=c1c2ccccc2sn1-c1nccs1	.	3.8	.	.	.	.	.
